Reference: ChEMBL document CHEMBL2417474, “Synthesis, antiproliferative and anti-inflammatory activities of some novel 6-aryl-2-(p-(methanesulfonyl)phenyl)-4,5-dihydropyridazi-3(2H)-ones” (Eur J Med Chem, 2013)

Assays:
CCRF-CEM = test: Growth inhibition of human CCRF-CEM cells after 48 hrs by sulforhodamine B assay; type: functional, cell-based; conditions: for CC50: read-out: LC50 (the source's name)
Outline: (§1)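 NCI 60-cell-line panel grown in RPMI-type medium with 5% fetal calf serum and 2 mM L-glutamine. Cells preincubated 24 h, then exposed continuously for 48 h to compound in DMSO at 10^-4 to 10^-8 M (five 10-fold levels). Growth read by SRB protein stain. GI50 is the concentration giving a 50% reduction in net protein increase relative to control cells.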

SF-268 = test: Growth inhibition of human SF268 cells assessed as cell growth at 10 uM after 48 hrs by sulforhodamine B assay; type: functional; conditions: SF-268, 48 h, read-out: Activity
NCI-H226 = test: Growth inhibition of human NCI-H226 cells after 48 hrs by sulforhodamine B assay; type: functional; conditions: NCI-H226, 48 h; for CC50: read-out: LC50 (the source's name)
Outline: (§2)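 NCI 60-cell-line panel. Cells were grown in medium with 5% fetal calf serum and 2 mM L-glutamine, then preincubated 24 h in plates. Compounds were added from DMSO at five 10-fold concentrations from 100 to 0.01 µM and left on cells continuously for 48 h. Cell growth was read by sulforhodamine B protein stain. GI50 is the concentration that halves net protein increase relative to control cells.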

HOP-62 = test: Growth inhibition of human HOP62 cells after 48 hrs by sulforhodamine B assay; type: functional; conditions: HOP-62, 48 h; for CC50: read-out: LC50 (the source's name); outline: as §1
NCI-H522 = test: Growth inhibition of human NCI-H522 cells after 48 hrs by sulforhodamine B assay; type: functional; conditions: NCI-H522, 48 h; outline: as §2
SF-295 = test: Growth inhibition of human SF295 cells after 48 hrs by sulforhodamine B assay; type: functional; conditions: SF-295, 48 h; outline: as §2
Rattus norvegicus = test: Antiinflammatory activity in Wistar rat assessed as inhibition of carrageenan-induced paw edema at 0.05 mmol/kg, po administered 30 mins prior challenge measured after 5 hrs; type: functional
Outline: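 Wistar rats of either sex, 150–175 g, fasted 16 h, 6 per group. Dosed orally at 0.05 mmol/kg, suspended in 1% CMC in water (10 ml/kg). 30 min later, 0.1 ml of 1% carrageenan in saline injected subplantar into the left hind paw. Paw volume read by plethysmometer at 0, 3 and 5 h. % inhibition = (1 − Vt/Vc) × 100 against the vehicle group.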

OVCAR-5 = test: Growth inhibition of human OVCAR5 cells after 48 hrs by sulforhodamine B assay; type: functional; conditions: OVCAR-5, 48 h; for CC50: read-out: LC50 (the source's name); outline: as §2
MDA-MB-231 = test: Growth inhibition of human MDA-MB-231 cells after 48 hrs by sulforhodamine B assay; type: functional; conditions: MDA-MB-231, 48 h; outline: as §1
[1] = Growth inhibition of human NCI-ADR-RES cells assessed as cell growth at 10 uM after 48 hrs by sulforhodamine B assay; type: functional; conditions: read-out: Activity
SF-539 = test: Growth inhibition of human SF539 cells after 48 hrs by sulforhodamine B assay; type: functional; conditions: SF-539, 48 h; for CC50: read-out: LC50 (the source's name); outline: as §2
LOX IMVI = test: Growth inhibition of human LOXIMVI cells after 48 hrs by sulforhodamine B assay; type: functional; conditions: for CC50: read-out: LC50 (the source's name); outline: as §1
TK-10 = test: Growth inhibition of human TK10 cells assessed as cell growth at 10 uM after 48 hrs by sulforhodamine B assay; type: functional; conditions: TK-10, 48 h, read-out: Activity
Outline: (§3)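 Single-dose NCI screen. Tumor lines were cultured in medium with 5% fetal calf serum and 2 mM L-glutamine, preincubated 24 h, then given compound in DMSO. After 48 h continuous exposure, cell growth was estimated by sulforhodamine B protein assay.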

MCF7 = test: Growth inhibition of human MCF7 cells assessed as cell growth at 10 uM after 48 hrs by sulforhodamine B assay; type: functional; conditions: MCF7, 48 h, read-out: Activity
RXF 393 [2] = test: Growth inhibition of human RXF393 cells assessed as cell growth at 10 uM after 48 hrs by sulforhodamine B assay; type: functional; conditions: RXF 393, 48 h, read-out: Activity
HOP-92 = test: Growth inhibition of human HOP92 cells after 48 hrs by sulforhodamine B assay; type: functional; conditions: HOP-92, 48 h; for CC50: read-out: LC50 (the source's name); outline: as §1
MOLT-4 [3] = test: Growth inhibition of human MOLT4 cells assessed as cell growth at 10 uM after 48 hrs by sulforhodamine B assay; type: functional; conditions: MOLT-4, 48 h, read-out: Activity
BT-549 [4] = test: Growth inhibition of human BT549 cells after 48 hrs by sulforhodamine B assay; type: functional; conditions: BT-549, 48 h; for CC50: read-out: LC50 (the source's name); outline: as §1
SNB-75 [5] = test: Growth inhibition of human SNB75 cells after 48 hrs by sulforhodamine B assay; type: functional; conditions: SNB-75, 48 h; for CC50: read-out: LC50 (the source's name); outline: as §2
IGROV-1 [6] = test: Growth inhibition of human IGROV1 cells assessed as cell growth at 10 uM after 48 hrs by sulforhodamine B assay; type: functional; conditions: IGROV-1, 48 h, read-out: Activity
IGROV-1 [7] = test: Growth inhibition of human IGROV1 cells after 48 hrs by sulforhodamine B assay; type: functional; conditions: IGROV-1, 48 h; outline: as §1
MDA-MB-468 = test: Growth inhibition of human MDA-MB-468 cells after 48 hrs by sulforhodamine B assay; type: functional; conditions: MDA-MB-468, 48 h; outline: as §2
SK-OV-3 = test: Growth inhibition of human SKOV3 cells assessed as cell growth at 10 uM after 48 hrs by sulforhodamine B assay; type: functional; conditions: SK-OV-3, 48 h, read-out: Activity
ACHN = test: Growth inhibition of human ACHN cells assessed as cell growth at 10 uM after 48 hrs by sulforhodamine B assay; type: functional; conditions: read-out: Activity
Malme-3M = test: Growth inhibition of human MALME-3M cells assessed as cell growth at 10 uM after 48 hrs by sulforhodamine B assay; type: functional; conditions: read-out: Activity
RXF 393 [8] = test: Growth inhibition of human RXF393 cells after 48 hrs by sulforhodamine B assay; type: functional; conditions: RXF 393, 48 h; outline: as §2
SNB-75 [9] = test: Growth inhibition of human SNB75 cells assessed as cell growth at 10 uM after 48 hrs by sulforhodamine B assay; type: functional; conditions: SNB-75, 48 h, read-out: Activity
MOLT-4 [10] = test: Growth inhibition of human MOLT4 cells after 48 hrs by sulforhodamine B assay; type: functional; conditions: MOLT-4, 48 h; outline: as §2
BT-549 [11] = test: Growth inhibition of human BT549 cells assessed as cell growth at 10 uM after 48 hrs by sulforhodamine B assay; type: functional; conditions: BT-549, 48 h, read-out: Activity
UO-31 = test: Growth inhibition of human UO31 cells assessed as cell growth at 10 uM after 48 hrs by sulforhodamine B assay; type: functional; conditions: UO-31, 48 h, read-out: Activity; outline: as §3

Cc1cc(O)ccc1C1=NN(c2ccc(S(C)(=O)=O)cc2)C(=O)CC1
GI50 (CCRF-CEM): 9.09 µM
TGI (CCRF-CEM): > 100 µM
CC50 (CCRF-CEM): > 100 µM
growth at 10 µM (SF-268): 80.3%
GI50 (NCI-H226): > 100000 nM
TGI (NCI-H226): > 100 µM
CC50 (NCI-H226): > 100 µM
GI50 (HOP-62): 9.07 µM
TGI (HOP-62): > 100 µM
CC50 (HOP-62): > 100 µM
GI50 (NCI-H522): 2530 nM
LC50 (concentration killing 50% of starting cells) (NCI-H522): > 100 µM
TGI (NCI-H522): 8.6 µM
GI50 (SF-295): 2870 nM
LC50 (concentration killing 50% of cells present at start) (SF-295): > 100 µM
TGI (SF-295): 12.4 µM
inhibition in vivo at 50 µmol/kg (Rattus norvegicus): 52.6%
GI50 (OVCAR-5): 53.8 µM
TGI (OVCAR-5): > 100 µM
CC50 (OVCAR-5): > 100 µM
GI50 (MDA-MB-231): 17.1 µM
LC50 (MDA-MB-231): > 100 µM
TGI (MDA-MB-231): > 100 µM
growth at 10 µM [1]: 40.6%
GI50 (SF-539): 13.2 µM
TGI (SF-539): > 100 µM
CC50 (SF-539): > 100 µM
GI50 (LOX IMVI): 7.25 µM
TGI (LOX IMVI): > 100 µM
CC50 (LOX IMVI): > 100 µM
growth at 10 µM (TK-10): 105%
growth at 10 µM (MCF7): 82.8%
growth at 10 µM (RXF 393 [2]): 81.2%
GI50 (HOP-92): 6.49 µM
TGI (HOP-92): > 100 µM
CC50 (HOP-92): > 100 µM
growth at 10 µM (MOLT-4 [3]): 52.7%
GI50 (BT-549 [4]): 4970 nM
TGI (BT-549 [4]): > 100 µM
CC50 (BT-549 [4]): > 100 µM
GI50 (SNB-75 [5]): 5.53 µM
TGI (SNB-75 [5]): > 75.2 µM
CC50 (SNB-75 [5]): > 100 µM
growth at 10 µM (IGROV-1 [6]): 43.5%
GI50 (IGROV-1 [7]): 7.13 µM
LC50 (IGROV-1 [7]): > 100 µM
TGI (IGROV-1 [7]): > 100 µM
GI50 (MDA-MB-468): 11 µM
LC50 (concentration killing 50% of cells) (MDA-MB-468): > 100 µM
TGI (MDA-MB-468): 44.3 µM
growth at 10 µM (SK-OV-3): 85%
growth at 10 µM (ACHN): 79.7%
growth at 10 µM (Malme-3M): 52.7%
GI50 (RXF 393 [8]): 12.8 µM
LC50 (50% lethal concentration) (RXF 393 [8]): > 100 µM
TGI (RXF 393 [8]): > 100 µM
growth at 10 µM (SNB-75 [9]): 75.2%
GI50 (MOLT-4 [10]): 14.3 µM
LC50 (MOLT-4 [10]): > 100 µM
TGI (MOLT-4 [10]): > 100 µM
growth at 10 µM (BT-549 [11]): 58.2%
growth at 10 µM (UO-31): 48.8%

CCc1ccc(C2=NN(c3ccc(S(C)(=O)=O)cc3)C(=O)CC2)cc1
GI50 (CCRF-CEM): 2.31 µM
TGI (CCRF-CEM): > 100 µM
CC50 (CCRF-CEM): > 100 µM
growth at 10 µM (SF-268): 42.8%
GI50 (NCI-H226): 200 nM
TGI (NCI-H226): > 100 µM
CC50 (NCI-H226): > 100 µM
GI50 (HOP-62): 4.3 µM
TGI (HOP-62): > 100 µM
CC50 (HOP-62): > 100 µM
GI50 (NCI-H522): 330 nM
LC50 (concentration killing 50% of starting cells) (NCI-H522): > 100 µM
TGI (NCI-H522): 8.37 µM
GI50 (SF-295): 930 nM
LC50 (concentration killing 50% of cells present at start) (SF-295): > 100 µM
TGI (SF-295): 8.73 µM
inhibition in vivo at 50 µmol/kg (Rattus norvegicus): 65.7%
GI50 (OVCAR-5): 8.51 µM
TGI (OVCAR-5): > 100 µM
CC50 (OVCAR-5): > 100 µM
GI50 (MDA-MB-231): 3.46 µM
LC50 (MDA-MB-231): > 100 µM
TGI (MDA-MB-231): > 100 µM
growth at 10 µM [1]: 6.7%
GI50 (SF-539): 2.35 µM
TGI (SF-539): 18.9 µM
CC50 (SF-539): > 100 µM
GI50 (LOX IMVI): 3.5 µM
TGI (LOX IMVI): > 100 µM
CC50 (LOX IMVI): > 100 µM
growth at 10 µM (TK-10): 71.1%
growth at 10 µM (MCF7): 26%
growth at 10 µM (RXF 393 [2]): 27.4%
GI50 (HOP-92): 1.58 µM
TGI (HOP-92): 9.88 µM
CC50 (HOP-92): > 100 µM
growth at 10 µM (MOLT-4 [3]): 15.3%
GI50 (BT-549 [4]): 960 nM
TGI (BT-549 [4]): 35.6 µM
CC50 (BT-549 [4]): > 100 µM
GI50 (SNB-75 [5]): 1.32 µM
TGI (SNB-75 [5]): > 7.89 µM
CC50 (SNB-75 [5]): > 100 µM
growth at 10 µM (IGROV-1 [6]): 37.4%
GI50 (IGROV-1 [7]): 1.48 µM
LC50 (IGROV-1 [7]): > 100 µM
TGI (IGROV-1 [7]): 55.2 µM
GI50 (MDA-MB-468): 3.75 µM
LC50 (concentration killing 50% of cells) (MDA-MB-468): > 100 µM
TGI (MDA-MB-468): 31.2 µM
growth at 10 µM (SK-OV-3): 28.7%
growth at 10 µM (ACHN): 46%
growth at 10 µM (Malme-3M): 38.8%
GI50 (RXF 393 [8]): 2.04 µM
LC50 (50% lethal concentration) (RXF 393 [8]): > 100 µM
TGI (RXF 393 [8]): 19.8 µM
growth at 10 µM (SNB-75 [9]): 16.7%
GI50 (MOLT-4 [10]): 3.52 µM
LC50 (MOLT-4 [10]): > 100 µM
TGI (MOLT-4 [10]): 6.75 µM
growth at 10 µM (BT-549 [11]): 21.9%
growth at 10 µM (UO-31): 33.3%
